Source: PubChem
hIAP activ = human IAP activators, primary screen, biochemical, luminescence, uHTS | purified human IAP, CDP-Star luminescence, 30 min; hits give high values; 1 = vehicle-only enzyme, 0 = enzyme-free background | activation factor at 10 µM | 330,000 tested, 0.16% active | AID 2524, 2010;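 active = activation factor of the enzyme at least 2-fold when tested at 20 µM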
Target sequence (P09923 whole entry, looked up): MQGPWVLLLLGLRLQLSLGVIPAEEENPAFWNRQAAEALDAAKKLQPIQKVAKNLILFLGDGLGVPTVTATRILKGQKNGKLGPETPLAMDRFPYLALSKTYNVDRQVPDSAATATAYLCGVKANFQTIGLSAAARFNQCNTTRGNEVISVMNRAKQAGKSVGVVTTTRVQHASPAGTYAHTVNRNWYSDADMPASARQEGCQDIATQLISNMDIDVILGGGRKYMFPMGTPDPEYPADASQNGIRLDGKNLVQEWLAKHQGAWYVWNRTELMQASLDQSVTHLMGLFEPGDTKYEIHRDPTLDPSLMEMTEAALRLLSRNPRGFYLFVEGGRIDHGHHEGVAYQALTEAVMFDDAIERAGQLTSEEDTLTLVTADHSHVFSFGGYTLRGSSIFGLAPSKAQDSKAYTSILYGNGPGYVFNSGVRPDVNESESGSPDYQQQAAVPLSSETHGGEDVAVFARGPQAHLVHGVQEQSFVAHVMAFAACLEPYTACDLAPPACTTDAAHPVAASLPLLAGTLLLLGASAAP
mIAP inh = inhibitors of mouse IAP, primary screen, biochemical, luminescence, uHTS. 330,000 tested, 0.2% active. purified mouse IAP, CDP-Star luminescence, 30 min. inhibition, % at 10 µM. intestinal alkaline phosphatase [Mus musculus];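 active = inhibition of at least 40% at 10 µM in the primary screen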
bIAP activator = bovine intestinal alkaline phosphatase activators, primary screen, biochemical, bovine IAP, CDP-star luminescence; alkaline phosphatase, intestinal [Bos taurus]; purified bovine IAP, 30 min; hits give high values; fold of DMSO-control signal, blank-subtracted; activation factor at 20 µM; 200,000 tested, 0.17% active; AID 1016, 2008;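 active = activation factor of 2 or more at 20 µM, a signal rise over negative controls twice the positive control's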
bIAP inhibitor = bovine intestinal alkaline phosphatase inhibitors, primary screen, selectivity assay for TNAP inhibitor project, biochemical, bovine IAP, CDP-star luminescence; inhibition, % at 20 µM; purified bovine IAP, 30 min; alkaline phosphatase, intestinal [Bos taurus]; 190,000 tested, under 10 active;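 active = over 50% inhibition of intestinal alkaline phosphatase at 20 µM in the single-dose screen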
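Assay system: bovine IAP enzyme; medium: DEA buffer 100 mM, pH 9.8, with MgCl2 1.0 mM, ZnCl2 0.02 mM; doses: 20 µM single dose; incubation: enzyme reaction for 30 min at room temperature; detection: CDP-star luminescence signal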
hIAP block = human IAP inhibitors, primary screen, biochemical, luminescence, uHTS; Intestinal-type alkaline phosphatase (Homo sapiens), P09923; purified IAP, CDP-Star luminescence, 30 min; inhibition, % at 10 µM; 330,000 tested, 0.12% active; AID 2544, 2010;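 active = inhibition reaching a set limit with compound at 10 µM in the primary screen, cut at about 35% in these data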
mIAP activ = activators of mouse IAP, primary screen, biochemical, luminescence, uHTS; 330,000 tested, 0.24% active; activation factor at 10 µM; AID 2805, 2010; intestinal alkaline phosphatase [Mus musculus]; muIAP, CDP-Star luminescence, 30 min; hits give high values; 1 = vehicle-only enzyme signal, 0 = enzyme-free wells;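 active = activation factor of at least 2 at 20 µM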
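System: mouse IAP enzyme. Reagent: CDP-Star chemiluminescent phosphatase substrate. Benchmarks: DMSO wells, no-enzyme wells. Times: 30 min enzyme-substrate-compound incubation at room temperature. Detection: luminescence from enzymatic CDP-Star hydrolysis. Doses: test compounds delivered from DMSO solution.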
A number is an active result; . = inactive; / = no result shown. Sampled rows, rich in hits. Any-hit rate of the full collection: about 0.79%.

SMILES	hIAP activ	mIAP inh	bIAP activator	bIAP inhibitor	hIAP block	mIAP activ
CCn1c(C)cc(/C=C2/SC(=S)NC2=O)c1C	.	51.6	.	.	.	.
O=C(Nc1cc(Cl)cc(Cl)c1)N1CCCC1	.	.	/	/	.	2.1
C[C@@H]1CCCCCCCCC(=O)OCCN[C@H](C)CCCCCCCCC(=O)OCCN[C@H](C)CCCCCCCCC(=O)OCCN1	.	.	/	/	.	.
c1ccc2c(c1)CCN(c1ncnc3c1[nH]c1ccccc13)C2	.	.	2.1	.	.	.
COc1ccc(CN(CC2CCC(C(=O)O)CC2)C(=S)Nc2cccc(C)c2)cc1 (configuration not stated)	.	.	2.4	.	.	.
COc1ccc(N2C3=C(CC4=C2CCCC4=O)C(=O)CCC3)cc1	.	46	.	.	.	.
COc1cccc(-c2cnc(NCc3cc(Cl)ccc3O)n2C)c1	.	.	2.2	.	.	.
CC(Sc1nnc(-c2ccco2)o1)C(=O)Nc1ccc(OC(F)F)cc1 (configuration not stated)	.	51	/	/	.	.
CC(C)(CNS(=O)(=O)c1ccc2ccccc2c1)N1CCOCC1	.	.	/	/	.	.
O=C(Nc1cccc(Cl)c1N1CCOCC1)c1ccc(Br)o1	.	.	/	/	.	.
C#CCOCCOCCOCCNc1nc(N2CCN(C(=O)CCCCCCCCCCNC(=O)[C@@H](CCSC)n3cc(CCO)nn3)CC2)nc(N2CCN(C(=O)CCCCCCCCCCNC(=O)[C@H](CCSC)n3cc(CCO)nn3)CC2)n1	.	.	/	/	.	2.64
COc1cccc(C(O)c2nc3ccccc3n2C(C)C)c1OC (configuration not stated)	.	.	/	/	.	.
COc1ccc(CN(CC2CCC(C(=O)O)CC2)C(=S)Nc2ccccc2OC)cc1 (configuration not stated)	.	.	.	.	.	.
COc1ccc(-c2cc(NCc3ccccn3)n3ncnc3n2)cc1	.	.	7.4	.	.	.
O=C(Nc1nc2cc3c(cc2s1)OCCO3)c1ccc([N+](=O)[O-])o1	.	.	/	/	.	.
S=C(NCc1ccco1)Nc1ccc(Cl)c(Cl)c1	.	.	.	.	.	2.3
Cc1nnsc1C(=O)N/N=C/c1ccccc1	.	.	5.5	.	.	.
COc1ccc(CNC(=O)COC(=O)c2ccc(F)c(S(=O)(=O)N3CCCCC3)c2)cc1OC	.	.	/	/	.	.
CCOC(=O)N1CCC(N2Cc3cccc(C(=O)N4CCN(c5cccc(Cl)c5)CC4)c3C2=O)CC1	.	.	.	.	.	.
COc1cc(OC)cc(C(=O)N[C@H](C(=O)OCC(=O)Nc2cccnc2Cl)C(C)C)c1	.	.	/	/	.	.
CC1CCCCN1C(=O)CSc1nnc(Cc2ccccc2)n1C (configuration not stated)	.	.	2.1	.	.	.
O=C(Nc1ccc(F)cc1)Nc1csc2ccccc12	.	.	/	/	.	2.3
COc1cccc(NC(=O)NCC2CCN(Cc3ccc(F)cc3)CC2)c1	.	.	/	/	.	.
COc1cc(SC)ccc1C(=O)Nc1ccc2ncccc2c1	.	.	/	/	.	.
CCN1CCN(C(c2cccs2)C(C)NC(=S)Nc2cc(C)ccc2C)CC1 (configuration not stated)	.	.	/	/	.	.
SMILES	hIAP activ	mIAP inh	bIAP activator	bIAP inhibitor	hIAP block	mIAP activ
O=C(NCc1cccs1)Nc1cccc(Cl)c1	.	.	/	/	.	.
CC(C)(C)OC(=O)CC[C@@H](C(=O)NCCCCCCCCCCC(=O)N1CCN(C(=O)OC(C)(C)C)CC1)n1cc(CCCCCNC(=O)OC(C)(C)C)nn1	.	.	/	/	.	3.16
Oc1cccc(/C=N/Nc2nn3cnnc3c3ccccc23)c1	.	.	/	/	.	.
COc1cccc(NC(=O)C2CCN(S(=O)(=O)c3ccc4c(c3)OCCO4)CC2)c1	.	.	2.5	.	.	.
CC(Cc1cccs1)NC(=O)Nc1ccc(F)cc1 (configuration not stated)	.	.	.	.	.	.
Cc1ccc(OCC(=O)OCC(=O)N2c3ccccc3CC2C)cc1C (configuration not stated)	.	.	/	/	.	.
O=C(NC1CCN(C(=O)Nc2cccc(Cl)c2)CC1)C1CCCCC1	.	.	/	/	.	.
COc1ccc(/C(C)=N/NC(=O)c2cccc(S(=O)(=O)N3CCCC3)c2)c(O)c1	.	.	/	/	.	.
CC(OC(=O)Cc1c[nH]c2ccccc12)C(=O)Nc1ccccc1F (configuration not stated)	.	.	/	/	.	.
Cc1ccc(/C=C/C(=O)NC2=NCCS2)cc1	.	.	.	.	41	.
CCCC(=O)OCCNc1cc(Sc2nc3ccccc3[nH]2)c2nonc2c1[N+](=O)[O-]	.	.	3.5	.	.	.
Cc1cc(C)n(C(=O)CCC(=O)NCc2ccccc2)n1	.	56	.	.	.	.
Cc1cccc(NC(=S)NC2CC3CCCC(C2)N3Cc2cccs2)c1 (configuration not stated)	.	.	.	.	.	5.9
O=S(=O)(Nc1cc(Sc2ncn[nH]2)c(O)c2ccccc12)c1ccccc1	.	.	.	.	.	.
CCOc1ccc2[nH]c3c(NCCC(C)C)ncnc3c2c1	.	.	/	/	.	2.22
Cc1nonc1OCCNc1ccc([N+](=O)[O-])cc1	.	.	2.2	.	.	.
CC(C)(C)Cc1nnc(NC(=O)CSc2ccccc2)s1	.	.	/	/	.	.
COC(=O)c1ccc2c(c1)C(C)(C)C(/C=C/c1ccc(O)cc1)=[N+]2C	.	.	.	/	50	.
Nc1ccc2nc(CCCCCCCCc3nc4ccc(N)cc4[nH]3)[nH]c2c1	.	.	2	.	.	.
Cc1nnc2c(SC(C)C)nc3ccccc3n12	.	.	/	/	.	.
CCCn1c(C(O)c2ccc3c(c2)OCO3)nc2ccccc21 (configuration not stated)	.	.	5.8	.	.	.
Cc1ccc(S(=O)(=O)N(C)C)cc1NC(=S)NC(C)CCCC(C)C (configuration not stated)	.	.	.	.	.	3.9
C=CCn1c(SCC(=O)c2ccc(O)c(O)c2)nnc1-c1ccccc1OC	.	.	.	.	.	.
CN(C)S(=O)(=O)c1cccc(NC(=O)c2cccc(S(=O)(=O)N3CCCCC3)c2)c1	.	.	/	/	.	.
CC12CCC(=O)N1C(C(=O)N1CCN(c3ccc(C(F)(F)F)cc3[N+](=O)[O-])CC1)CS2 (configuration not stated)	.	.	/	/	.	.
